High-throughput results (PubChem BioAssay)
CaV13 FRET inh: Primary screen for inhibitors of IQ motif and Ca2+-dependent inactivation inhibitor domain binding in CACNA1D, Förster resonance energy transfer in living cells, …; HEK cells, CFP/YFP FRET ICDI-IQ, plate reader, 10 min; percent FRET-ratio fall versus neutral wells; inhibition, % at 12.3 µM; hit rate 0.098% among 340,000; AID 743397;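 active = mean replicate inhibition of at least 30% and at least 1% of replicates passing that level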
proCasp3 act: activators of human procaspase-3 D3A mutant, primary screen, biochemical, absorbance, PC-3 D3A mutant, single concentration; hit rate 0.11% among 330,000; AID 463141, 2010; recombinant procaspase-3 D3A, Ac-DEVD-pNA absorbance 405 nm; activation, % at 8.5 µM;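 active = activation above the mean of all tested compounds plus 3 SD, cut at about 21% in these data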
Target sequence (P42574 whole entry D9A/D28A/D175A): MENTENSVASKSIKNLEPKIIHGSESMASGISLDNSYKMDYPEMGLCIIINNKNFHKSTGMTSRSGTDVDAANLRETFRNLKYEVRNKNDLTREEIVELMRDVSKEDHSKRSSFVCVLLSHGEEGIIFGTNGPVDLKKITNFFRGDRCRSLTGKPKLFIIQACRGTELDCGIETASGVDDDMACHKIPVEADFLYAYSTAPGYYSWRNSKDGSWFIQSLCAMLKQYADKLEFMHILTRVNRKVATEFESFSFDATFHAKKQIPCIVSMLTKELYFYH
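Assay system: Autoprocessing-dead procaspase-3 D3A mutant enzyme; also added: Ac-DEVD-pNA; doses: one concentration, 8.5 µM nominal, 0.8% DMSO; times: 1 h compound preincubation, 2 h substrate hydrolysis at 25 °C; technique: 405 nm absorbance of p-nitroaniline, reads at 0 and 120 min; measure: % activation between DMSO and enzyme-spiked controls; repeats: single replicate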
aDG glyco up: activators of alpha-DG glycosylation, primary screen, uHTS, Pro5-aDG cells, AlphaScreen | hit rate 0.22% among 360,000 | AID 624168, 2012 | activation, % at 10 µM | alpha-DG glycosylation AlphaScreen (IIH6); 0% Pro5, 100% B10-LARGE cell signal;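 active = activation of at least 8% versus controls, or a plate z-score of at least 8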;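 note: Pro5 are CHO cells carrying HIG-tagged alpha-DG that lacks glycosylation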
T cell HTS: modulators of CD8 T cell-vesicle binding, primary screen, mouse 2C CD8+ T cells, flow cytometry; 2C CD8+ T cell-vesicle binding; hits give low values; response (vesicle binding), % at 7 µM; hit rate 0.068% among 330,000; AID 2052, 2009;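 active = response, share of CD8 T cells binding vesicles, and their 90th percentile fluorescence all below set limits, cut at about 80% in these data, passing the limit was not always enough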;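 note: values below 100% mean blocked vesicle binding to the CD8+ T cells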
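Assay system – 2C mouse CD8+ T cells · Also added – QL9-loaded Drosophila micro-vesicles · Timing – Cell–vesicle co-incubation 1.5 h at 37 °C, staining 20 min on ice · Signal – flow cytometry of vesicle-bound cells · Measure – percent CD8+ FL2 mean versus row control · Controls – Peptide-free naked vesicles (low) and QL9 vesicles with 0.7% DMSO vehicle (high)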
procasp7 counter: procaspase-7 activators, primary screen, counter-screen for procaspase-3 activator project, biochemical, absorbance, HTS, human; hit rate 0.093% among 330,000; activation, % at 8.5 µM; AID 463210, 2010; recombinant procaspase-7, Ac-DEVD-pNA absorbance 405 nm; D23A/D198A/D206A triple mutant, cannot self-cleave; scale: DMSO 0, 5 µM enzyme 100;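 active = percent activation above the screen-wide mean plus 3 SD, cut at about 25% in these data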
Target sequence (P55210 whole entry D23A/D198A/D206A): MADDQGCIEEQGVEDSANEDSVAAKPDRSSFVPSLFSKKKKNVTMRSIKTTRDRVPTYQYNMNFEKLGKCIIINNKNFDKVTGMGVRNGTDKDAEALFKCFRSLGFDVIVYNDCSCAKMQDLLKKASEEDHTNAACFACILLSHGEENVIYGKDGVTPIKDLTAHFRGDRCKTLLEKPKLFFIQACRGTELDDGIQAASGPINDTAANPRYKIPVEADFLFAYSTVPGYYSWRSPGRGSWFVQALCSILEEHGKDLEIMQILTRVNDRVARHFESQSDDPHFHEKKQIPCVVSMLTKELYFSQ
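signal = Epi-absorbance of released pNA at 405 nm, two timepoints | assay system = Uncleavable procaspase-7 mutant enzyme | reagent = Ac-DEVD-pNA substrate, 400 µM as added | times = 1 h enzyme–compound preincubation and 2 h substrate reaction, both 25 °C | benchmarks = low DMSO alone, high DMSO plus 5 µM PC-7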
GRK2 aptamer HTS: compounds blocking aptamer binding on GRK2 – biochemical, human GRK2, bead flow cytometry, HTS, primary screen. Beta-adrenergic receptor kinase 1 (Homo sapiens), P25098. FAM-aptamer displacement from GRK2. inhibition of aptamer binding, % at 10 µM. hit rate 0.59% among 330,000. AID 488847, 2010;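 active = inhibition of aptamer binding above 40%, roughly 3 SD of noise, on plates passing a quality check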;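 note: median bead fluorescence of bound FAM aptamer so fluorescent compounds give negative values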
PC3 dual counter: procaspase-3 activators, counter-screen for dual procaspase-3/7 activator project, biochemical, absorbance, PC-3 D3A mutant, human; 290 tested, under 10 active; shares compounds with procasp7 counter; activation, % at 8.5 µM; recombinant PC-3 D3A, Ac-DEVD-pNA absorbance 405 nm; aspartates 9, 28, 175 changed to alanine; 100% = enzyme control; AID 493114, 2011;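 active = mean percent activation across triplicates above a set limit taken from the earlier primary procaspase-3 screen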
Procasp7 act: activation of procaspase-7 enzyme – biochemical, absorbance, human, dual procaspase-3/-7 activator project, confirmation; 290 tested, under 10 active; recombinant procaspase-7, Ac-DEVD-pNA absorbance 405 nm; D23A/D198A/D206A mutant that cannot self-cleave; activation, % at 8.5 µM; shares compounds with procasp7 counter;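 active = mean activation above a set limit carried over from the earlier primary screen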
GRK2 CP1: GRK2 aptamer-displacing inhibitors, retest, confirmation, biochemical, cherry pick 1, bead flow cytometry; hit rate 4% among 2,000; shares compounds with GRK2 aptamer HTS; aptamer displacement, % at 10 µM; AID 504451, 2011; bead-bound GRK2, FAM-aptamer displacement;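 active = aptamer displacement above 40%, near three times the noise of non-fluorescent compounds, on plates passing quality checks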;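 note: negative values mostly reflect intrinsic compound fluorescence rather than true enhancement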
Aptamer quench SP: aptamer fluorescence quenching in GRK2 counter-screen; shares compounds with GRK2 aptamer HTS; Carboxyfluorescein RNA aptamer on beads, flow cytometry quenching; hits give low values; fluorescence response (% of DMSO), % at 10 µM; 2,000 tested, under 10 active;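 active = compounds that quench the bead-bound fluorescent RNA probe, cutting fluorescence to under half of the solvent control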;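 note: counterscreen run without GRK2 so only probe quenching by compound is measured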
Each line names hits and unclear results; the compound was inactive in the other large screens (follow-up assays come after a bar, where shown). Hits are enriched below; roughly 1.1% of the tested compounds scored in any of these assays.

CCOC(=O)N1CCC(n2c(=S)[nH]c3cc(OCC)c(OCC)cc3c2=O)CC1	none
NC(=O)C1CCN(CC(=O)N2c3ccccc3CCc3ccccc32)CC1	none | GRK2 CP1 inactive | Aptamer quench SP inactive
CSc1ccccc1NC(=O)c1cc2c(=O)n3ccccc3nc2s1	procasp7 counter 39 | PC3 dual counter inactive | Procasp7 act inactive
COc1cccc(CN(C)S(=O)(=O)c2ccc3c(c2)OCCO3)c1	none (no result: proCasp3 act, T cell HTS, procasp7 counter, GRK2 aptamer HTS)
O=C(Cc1cc(=O)oc2cc(O)ccc12)NC(Cc1ccc(Cl)cc1)C(=O)O (stereo not drawn)	procasp7 counter 27 | PC3 dual counter inactive | Procasp7 act inactive
O=C(O)c1ccc2c(c1)C(=O)/C(=C/c1ccccc1)C2=O	none
CCOC(=O)CN1C(=O)N[C@@H](c2cccc(C(F)(F)F)c2)C(C(=O)OC)=C1C	none
CC(C)(C)n1cnc2cc(NCc3ccc(Br)cc3)ccc21	none | GRK2 CP1 inactive | Aptamer quench SP inactive
O=C(O)c1ccc2c(c1)C(=O)/C(=C\c1ccco1)C2=O	GRK2 aptamer HTS 58 | GRK2 CP1 inactive | Aptamer quench SP inactive
COCCCn1c(SCC(=O)N2CCOCC2)nnc1-c1ccco1	none
CC1(C(=O)Nc2ccc3c(c2)OCO3)CCN1C(=O)CCc1cccs1 (stereo not drawn)	none (no result: proCasp3 act, T cell HTS, procasp7 counter, GRK2 aptamer HTS)
CCc1nnc(NC(=O)c2cccc(S(=O)(=O)N3CCCC3)c2)s1	none
CSCC[C@H](NC(=O)c1cc([N+](=O)[O-])ccc1Cl)c1nc2ccccc2[nH]1	none
COc1cc(/C=C/C(=O)OCC(=O)NCCC2=CCCCC2)cc(OC)c1OC	none
COc1ccccc1CNc1ccc(CNc2ncn[nH]2)cc1	GRK2 aptamer HTS 52 | GRK2 CP1 inactive | Aptamer quench SP inactive
c1ccc2sc(N3CN(CCN4CCOCC4)CN(c4nc5ccccc5s4)C3)nc2c1	none (no result: CaV13 FRET inh) | GRK2 CP1 inactive | Aptamer quench SP inactive
O=C(Cc1ccccc1)Nc1ccc2c(c1)C(=O)N(CC1CCCO1)C2=O (stereo not drawn)	GRK2 aptamer HTS 100 | GRK2 CP1 inactive | Aptamer quench SP inactive
c1ccc2c(-c3c[nH]c4ccccc34)c3ccccc3nc2c1	procasp7 counter 33 (no result: CaV13 FRET inh) | PC3 dual counter inactive | Procasp7 act inactive
O=C(NC(=S)N(CCO)Cc1ccccc1)c1cc(Br)ccc1Cl	none
O=C(COC(=O)CC1SC(N2CCCC2)=NC1=O)Nc1c(F)c(F)c(F)c(F)c1F (stereo not drawn)	none
O=C(Nc1ccc(S(=O)(=O)Nc2ncccn2)cc1)C12CC3CC(CC(Cl)(C3)C1)C2	none
COc1cccc(C=NCC(C)N=Cc2cccc(OC)c2O)c1O (stereo not drawn)	procasp7 counter 82 | PC3 dual counter inactive | Procasp7 act inactive
c1ccc(-c2nnc(-c3ccco3)o2)cc1	none
CCCCC1(C)OC(=O)C(=Cc2ccc(-c3ccc(Cl)c(C(=O)O)c3)o2)C(=O)O1 (stereo not drawn)	GRK2 aptamer HTS 55 | GRK2 CP1 inactive | Aptamer quench SP inactive
CC1(C)N=C(SCC(=O)Nc2ccc(Cl)cc2)C(c2ccc(Cl)cc2)=N1	none | GRK2 CP1 inactive | Aptamer quench SP inactive
N#Cc1c(NC(=O)c2ccc(-c3ccccc3[N+](=O)[O-])o2)sc2c1CCCC2	none (no result: CaV13 FRET inh)
COC(=O)[C@]12C[C@H](CC(=O)NCC34CC5CC(CC(C5)C3)C4)C(=O)N(Cc3ccccc3)C1=C[C@H](C(C)C)O[C@@H]2C1CC1	none (no result: proCasp3 act, aDG glyco up, T cell HTS, procasp7 counter, GRK2 aptamer HTS)
Cc1ccc2c(n1)sc1c(-c3ccccc3)c(C#N)c(N)nc12	proCasp3 act 79, procasp7 counter 44 | PC3 dual counter inactive | Procasp7 act inactive
O=C(O)CC(C(=O)NCc1ccccc1)C1CCCO1 (stereo not drawn)	procasp7 counter 27 | PC3 dual counter inactive | Procasp7 act inactive
Cc1ccc(Cl)cc1C1=CC(=O)C[C@H](c2ccc(F)cc2)C1	procasp7 counter 27, GRK2 aptamer HTS 64 | PC3 dual counter inactive | Procasp7 act inactive | GRK2 CP1 inactive | Aptamer quench SP inactive
